Measurements: ChEMBL document CHEMBL3044956, “Nematicidal and antifungal activities of annonaceous acetogenins from Annona squamosa against various plant pathogens” (J Agric Food Chem, 2011)
Converted amounts (≈) assume the structure as drawn.

Columns and labels:
[1] = tested on: Bursaphelenchus xylophilus; test: Nematicidal activity against second juvenile stage (J2) of Bursaphelenchus xylophilus assessed as mortality after 2 days by microtiter plate assay method (Beneficial crop Pine); format: functional; settings: 48 h
How it was run: (§1)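 Pine wood nematodes reared on B. cinerea mycelia on PDA for 7 days at 28 °C. J2s collected in 0.01% Triton X-100 water and tested in microtiter plates. Compounds in DMSO or MeOH, solvent ≤1%; solvent-only controls. Concentrations 0.004–1 μg/mL. Mortality Abbott-corrected; LC50 by probit. Two runs, three replicates each.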

[2] = tested on: Bursaphelenchus xylophilus; test: Nematicidal activity against second juvenile stage (J2) of Bursaphelenchus xylophilus assessed as mortality at >0.33 ug/ml after 2 days by microtiter plate assay method (Beneficial crop Pine); format: functional; how it was run: as §1
Colletotrichum coccodes [3] = test: In vivo antifungal activity against Colletotrichum coccodes infected red pepper seedlings assessed as control of red pepper anthracnose development at 250 ug/ml treated 1 day before spore inoculation measured 3-7 days after inoculation; format: functional
How it was run: (§2)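 Potted seedlings sprayed to runoff with material dissolved in MeOH and diluted in 0.025% Tween 20 (5% MeOH); controls got the Tween/MeOH solution alone. Inoculated with spores or mycelial suspension 1 day later. Infected leaf or sheath area rated 3–7 days after inoculation; % control = 100(A−B)/A. Randomized complete block design, three replicates, run in duplicate; Tukey HSD.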

Rhizoctonia solani [4] = test: In vivo antifungal activity against Rhizoctonia solani infected rice seedlings assessed as control of rice sheath blight disease development at 500 ug/ml treated 1 day before spore inoculation measured 3-7 days after inoculation; format: functional; how it was run: as §2
Rhizoctonia solani [5] = test: In vivo antifungal activity against Rhizoctonia solani infected rice seedlings assessed as control of rice sheath blight disease development at 125 ug/ml treated 1 day before spore inoculation measured 3-7 days after inoculation; format: functional; how it was run: as §2
Meloidogyne incognita [6] = test: Nematicidal activity against second juvenile stage (J2) of Meloidogyne incognita (root-knot nematode) assessed as mortality incubated in the dark at 28 degC after 2 days by light microscopy (benficial crop Tomato); format: functional; settings: 48 h
How it was run: (§3)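 M. incognita eggs taken from infected tomato roots with hypochlorite and J2s hatched in Baermann funnels at 28 °C. J2s from the first 3 days kept in 0.01% Tween 20 water and used within 24 h. About 100 J2s per well; stock added 1:100 in DMSO or MeOH (≤1%). Plates kept shaking in the dark at 28 °C, scored by microscope at 1, 2 and 3 days. Mortality Abbott-corrected. Two runs, three replicates each.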

Puccinia recondita [7] = test: In vivo antifungal activity against Puccinia recondita infected wheat seedlings assessed as reduction in wheat leaf rust disease symptoms development at 250 ug/ml treated 1 day before spore inoculation measured 7 days after inoculation; format: functional; set-up: scale not given: the % may be the effect or the level left; how it was run: as §2
Botrytis cinerea [8] = test: In vivo antifungal activity against Botryotinia fuckeliana infected in tomato seedlings assessed as control of tomato gray mold disease development at 500 ug/ml treated 1 day before spore inoculation measured 3-7 days after inoculation; format: functional; how it was run: as §2
Phytophthora infestans [9] = test: In vivo antifungal activity against Phytophthora infestans zoospores infected tomato seedlings assessed as control of tomato late blight disease development treated 1 day before spore inoculation measured 3 days after inoculation; format: functional, organism-based; how it was run: as §2
Puccinia recondita [10] = test: In vivo antifungal activity against Puccinia recondita infected wheat seedlings assessed as reduction in wheat leaf rust disease symptoms development at 125 ug/ml treated 1 day before spore inoculation measured 7 days after inoculation; format: functional; set-up: scale not given: the % may be the effect or the level left; how it was run: as §2
Phytophthora infestans [11] = test: Antifungal activity against Phytophthora infestans assessed as inhibition of sporangium germination incubated at 20 degC for 24 hr by light microscopy; format: functional, organism-based
How it was run: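 Sporangium germination: compounds serially diluted in MeOH (12500 to 391 μg/mL as stock series), sporangia incubated 24 h at 20 °C. About 100 sporangia per replicate scored for germination by light microscope. Experiment repeated, mean ± SD. IC50 by probit.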

Pyricularia oryzae [12] = test: In vivo antifungal activity against Magnaporthe oryzae infected rice seedlings assessed as control of rice blast disease development at 500 ug/ml treated 1 day before spore inoculation measured 3-7 days after inoculation; format: functional; how it was run: as §2
Pyricularia oryzae [13] = test: In vivo antifungal activity against Magnaporthe oryzae infected rice seedlings assessed as control of rice blast disease development at 250 ug/ml treated 1 day before spore inoculation measured 3-7 days after inoculation; format: functional; how it was run: as §2
Rhizoctonia solani [14] = test: In vivo antifungal activity against Rhizoctonia solani infected rice seedlings assessed as control of rice sheath blight disease development at 250 ug/ml treated 1 day before spore inoculation measured 3-7 days after inoculation; format: functional; how it was run: as §2
Colletotrichum coccodes [15] = test: In vivo antifungal activity against Colletotrichum coccodes infected red pepper seedlings assessed as control of red pepper anthracnose development at 500 ug/ml treated 1 day before spore inoculation measured 3-7 days after inoculation; format: functional; how it was run: as §2
Blumeria hordei [16] = test: In vivo antifungal activity against Blumeria graminis f. sp. hordei infected barley seedlings assessed as control of barley powdery mildew disease development at 125 ug/ml treated 1 day before spore inoculation measured 3-7 days after inoculation; format: functional; how it was run: as §2
Botrytis cinerea [17] = test: In vivo antifungal activity against Botryotinia fuckeliana infected in tomato seedlings assessed as control of tomato gray mold disease development at 125 ug/ml treated 1 day before spore inoculation measured 3-7 days after inoculation; format: functional; how it was run: as §2
Puccinia recondita [18] = test: In vivo antifungal activity against Puccinia recondita infected wheat seedlings assessed as reduction in wheat leaf rust disease symptoms development at 500 ug/ml treated 1 day before spore inoculation measured 7 days after inoculation; format: functional; set-up: scale not given: the % may be the effect or the level left; how it was run: as §2
Colletotrichum coccodes [19] = test: In vivo antifungal activity against Colletotrichum coccodes infected red pepper seedlings assessed as control of red pepper anthracnose development at 125 ug/ml treated 1 day before spore inoculation measured 3-7 days after inoculation; format: functional; how it was run: as §2
Blumeria hordei [20] = test: In vivo antifungal activity against Blumeria graminis f. sp. hordei infected barley seedlings assessed as control of barley powdery mildew disease development at 500 ug/ml treated 1 day before spore inoculation measured 3-7 days after inoculation; format: functional; how it was run: as §2
Blumeria hordei [21] = test: In vivo antifungal activity against Blumeria graminis f. sp. hordei infected barley seedlings assessed as control of barley powdery mildew disease development at 250 ug/ml treated 1 day before spore inoculation measured 3-7 days after inoculation; format: functional; how it was run: as §2
Meloidogyne incognita [22] = test: Nematicidal activity against second juvenile stage (J2) of Meloidogyne incognita (root-knot nematode) assessed as mortality incubated in the dark at 28 degC after 1 day by light microscopy (benficial crop Tomato); format: functional; settings: 24 h; how it was run: as §3
Phytophthora infestans [23] = test: Antifungal activity against Phytophthora infestans assessed as inhibition of radial mycelial growth at 11.11 to 900 ug/ml incubated at 20 degC for 5 to 7 days by poison plate assay; format: functional
How it was run: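 Poison-plate assay: material in MeOH added 1:100 to V8-agar at 50 °C, 2 mL per well of six-well plates, centre-inoculated with a 5 mm plug from the colony margin. Incubated at 20 °C until control growth reached the edge. Controls were 1% MeOH. Read as % inhibition of radial growth. Two runs, four replicates each. IC50 by probit.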

Meloidogyne incognita [24] = test: Nematicidal activity against second juvenile stage (J2) of Meloidogyne incognita (root-knot nematode) assessed as mortality incubated in the dark at 28 degC after 3 days by light microscopy (benficial crop Tomato); format: functional; settings: 72 h; how it was run: as §3
Phytophthora infestans [25] = test: Antifungal activity against Phytophthora infestans assessed as inhibition of zoospore germination incubated in the dark at 20 degC for 24 hr by light microscopy; format: functional, organism-based
How it was run: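 Zoospores released by chilling sporangia 1 h at 4 °C, then filtered to remove sporangia. Test solution in MeOH mixed 1:100 with the suspension (1% MeOH control), loaded onto hole-slide glasses and kept humid at 20 °C for 24 h in the dark. Germinated cells counted per hole by light microscope. Experiment repeated, mean ± SD.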

Botrytis cinerea [26] = test: In vivo antifungal activity against Botryotinia fuckeliana infected in tomato seedlings assessed as control of tomato gray mold disease development at 250 ug/ml treated 1 day before spore inoculation measured 3-7 days after inoculation; format: functional; how it was run: as §2
Pyricularia oryzae [27] = test: In vivo antifungal activity against Magnaporthe oryzae infected rice seedlings assessed as control of rice blast disease development at 125 ug/ml treated 1 day before spore inoculation measured 3-7 days after inoculation; format: functional; how it was run: as §2
Blumeria hordei [28] = test: In vivo antifungal activity against Blumeria graminis f. sp. hordei infected barley seedlings assessed as control of barley powdery mildew disease development at 1 ug/ml treated 1 day before spore inoculation measured 3-7 days after inoculation; format: functional; how it was run: as §2
Blumeria hordei [29] = test: In vivo antifungal activity against Blumeria graminis f. sp. hordei infected barley seedlings assessed as control of barley powdery mildew disease development at 100 ug/ml treated 1 day before spore inoculation measured 3-7 days after inoculation; format: functional; how it was run: as §2
Pyricularia oryzae [30] = test: In vivo antifungal activity against Magnaporthe oryzae infected rice seedlings assessed as control of rice blast disease development at 1 ug/ml treated 1 day before spore inoculation measured 3-7 days after inoculation; format: functional; how it was run: as §2
Pyricularia oryzae [31] = test: In vivo antifungal activity against Magnaporthe oryzae infected rice seedlings assessed as control of rice blast disease development at 50 ug/ml treated 1 day before spore inoculation measured 3-7 days after inoculation; format: functional; how it was run: as §2

CCCCCCCCCC[C@@H](O)[C@H]1CC[C@H]([C@H](O)CCCCCCCCCCCCCCC2=C[C@H](C)OC2=O)O1 (relative stereo) [REL-ANNOTEMOYIN-1]
LC50 [1]: 0.947 µg/mL

CCCCCCCCCCCC[C@@H](O)[C@H]1CC[C@H]([C@H](O)CCCCCCCCCCCCC2=C[C@H](C)OC2=O)O1 (relative stereo) [REL-SOLAMIN]
LC50 [1]: > 1 µg/mL

CCCCCCCCCC[C@H](O)[C@H]1CC[C@H]([C@H]2CC[C@H]([C@H](O)CCCCCCCCCCC3=C[C@H](C)OC3=O)O2)O1 (relative stereo) [REL-SQUAMOCIN-J]
mortality [2]: 100% | LC50 [1]: 0.025 µg/mL

CCCCCCCCCC[C@@H](O)[C@H]1CC[C@H]([C@H]2CC[C@H]([C@H](O)CCCCCCCCCCC3=C[C@H](C)OC3=O)O2)O1 (relative stereo) [REL-SQUAMOCIN-K]
mortality [2]: 100% | LC50 [1]: 0.039 µg/mL

CCCCCC[C@H](O)CCC[C@@H](O)[C@H]1CC[C@H]([C@H]2CC[C@H]([C@H](O)CCCCCCCCCCCCC3=C[C@H](C)OC3=O)O2)O1 (relative stereo) [REL-SQUAMOCIN]
Activity (Colletotrichum coccodes [3]): 0% | Activity (Rhizoctonia solani [4]): 0% | Activity (Rhizoctonia solani [5]): 0% | LC50 (Meloidogyne incognita [6]): > 100 µg/mL | Activity (Puccinia recondita [7]): 20% | Activity (Botrytis cinerea [8]): 0% | Activity (Phytophthora infestans [9]): Dose-dependent effect | Activity (Puccinia recondita [10]): 0% | IC50 (Phytophthora infestans [11]): 1.24 µg/mL (≈ 1.99 µM) | inhibition (Phytophthora infestans [11]): Dose-dependent effect | Activity (Pyricularia oryzae [12]): 50% | Activity (Pyricularia oryzae [13]): 0% | Activity (Rhizoctonia solani [14]): 11.8% | Activity (Colletotrichum coccodes [15]): 0% | Activity (Blumeria hordei [16]): 0% | Activity (Botrytis cinerea [17]): 0% | Activity (Puccinia recondita [18]): 83.3% | Activity (Colletotrichum coccodes [19]): 0% | mortality [2]: 100% | Activity (Blumeria hordei [20]): 0% | Activity (Blumeria hordei [21]): 0% | LC50 (Meloidogyne incognita [22]): > 100 µg/mL | growth inhibition (GI) (Phytophthora infestans [23]): 31% | LC50 (Meloidogyne incognita [24]): 54.9 µg/mL (≈ 88.1 µM) | IC50 (Phytophthora infestans [25]): 3.05 µg/mL (≈ 4.9 µM) | inhibition (Phytophthora infestans [25]): Dose-dependent effect | LC50 [1]: 0.006 µg/mL | Activity (Botrytis cinerea [26]): 0% | Activity (Pyricularia oryzae [27]): 0%

CCCCNC(=O)n1c(NC(=O)OC)nc2ccccc21 [BENOMYL]
Activity (Blumeria hordei [28]): 75% | Activity (Blumeria hordei [29]): 100%

CN(CC[C@H](N)CC(=O)N[C@H]1CC[C@H](n2ccc(N)nc2=O)O[C@@H]1C(=O)O)C(=N)N [BLASTADIN S]
Activity (Pyricularia oryzae [30]): 65.5% | Activity (Pyricularia oryzae [31]): 100%
